Source: publication PMC10245936 (bioRxiv, 2023)
“And” between values parts separate entries of the source, which are not always exact repeats. Equal entries are not always repeated.

How the values were obtained:
[1] = tested on: 3 different GII.4 HuNoV isolates; settings: fetal ileum-derived 3D HIEs; non-cytotoxic concentration; cited from earlier work
[2] = standard adult NTZ dose, one 500 mg tablet by mouth twice daily; cited from earlier work
[3] = tested on: GI.1-based HuNoV replicon; settings: Huh7 liver cells; cited from earlier work
HuNoV [4] = settings: HIE monolayers; cited from earlier work
J2 HIE line = test: HIE viability, CellTiter-Glo 2.0 Cell Viability Assay; assay type: cell-based, human; settings: J2 HIEs, 24 h
GII.4 Sydney [P31] HuNoV = test: HuNoV replication; assay type: cell-based, human norovirus; settings: for SI: CC50 over EC50, J2 HIE line
How it was run: (§1)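 Differentiated monolayers (24 h INTp, then 5 days INTd) received 100 TCID50 (TCID50 per genotype and HIE line by Reed-Muench) with compound in CMGF- plus 500 μM GCDCA for 1–2 h at 37°C. Cells were washed 3 times, then kept in compound-containing INTd with GCDCA for 24 h. Five ascending concentrations; vehicle 1% DMSO or 2% H2O final. Genome equivalents by RT-qPCR against a standard curve. Triplicate wells, duplicate qPCR. Dunnett versus vehicle; EC50/EC90 by nonlinear regression (top fixed at 100); SI = CC50/EC50.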

[5] = HIE viability, CellTiter-Glo 2.0 Cell Viability Assay; assay type: cell-based; settings: human, D2004 HIE line monolayers
How it was run: (§2)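 CellTiter-Glo 2.0 read as directed by the manufacturer on 5-day-differentiated monolayers. Triplicate wells were given vehicle or compound in virus-free incubation medium for 24 h. CC50 from nonlinear regression of percent viability, with the bottom fixed at 0.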

5 HuNoV strains = test: Antiviral pipeline, summary over all HuNoV strains and HIE lines tested; assay type: cell-based; settings: Norovirus, in Homo sapiens
How it was run: as §1

[6] = tested on: adult jejunal HIE line (J2) monolayers; settings: cited from earlier work
J4FUT2 HIE line = test: HIE viability, CellTiter-Glo 2.0 Cell Viability Assay; assay type: cell-based, human; settings: J4FUT2 HIEs, 24 h
HuNoV [7] = settings: HuNoV-infected, otherwise healthy patients, versus placebo; cited from earlier work
GI.1[P1] HuNoV = test: HuNoV replication; assay type: cell-based, human norovirus; settings: for EC90: 100 TCID50
How it was run: as §1

HuNoV [8] = settings: 31 randomized patients, compared to placebo; ref NCT03395405; cited from earlier work
J2 HIEs = test: Preliminary dose-range cytotoxicity assessment; assay type: cell-based, human; settings: for monolayer integrity and propidium iodide staining: 24 h
HuNoV [9] = settings: chronically infected HuNoV patients; cited from earlier work
GII.17[P13] HuNoV = test: HuNoV replication; assay type: cell-based, human norovirus
How it was run: as §1

[10] = HIE viability, CellTiter-Glo 2.0 Cell Viability Assay; assay type: cell-based; settings: human, J2004 HIE line monolayers
How it was run: as §2

GII.4 Sydney [P16] HuNoV = test: HuNoV replication; assay type: cell-based, human norovirus; settings: for SI: CC50 over EC50; for EC50 / EC90: 100 TCID50, 24 h
How it was run: as §1

GII.3[P21] HuNoV = test: HuNoV replication; assay type: cell-based, human norovirus
How it was run: as §1

GII.4 Sydney [P31] virus = settings: adult jejunal HIE line plated as monolayers; cited from earlier work
[11] = HIE viability, CellTiter-Glo 2.0 Cell Viability Assay; assay type: cell-based; settings: human, IL2004 HIE line monolayers
How it was run: as §2

[12] = Norovirus, in Homo sapiens, 24 h
[13] = Norovirus, in Homo sapiens, 24 h, read-out: inhibition of replication
[14] = CC50 over EC50, J4FUT2 HIE line
[15] = J4FUT2 HIEs, at 40 and 80 μM, 24 h
[16] = Norovirus, in Homo sapiens, D2004 (duodenal) HIE line
[17] = Norovirus, in Homo sapiens, IL2004 (ileal) HIE line
[18] = Norovirus, in Homo sapiens, J2 HIE line
[19] = Norovirus, in Homo sapiens, J2004 (jejunal) HIE line

Question: Which “replication of HuNoV isolates” value [1] does the source give for `O=C(Nc1ncc([N+](=O)[O-])s1)c1ccccc1O` [tizoxanide] here?
Answer: Its value is “reduced replication”.

Question: And the “maximal concentrations of tizoxanide” value [2]?
Answer: Its value is “approximately 10 µg/mL and ~ 38 µM”.

Question: And the “replication of the replicon” value [3]?
Answer: Its value is “inhibited replication”.

Question: For `C[C@@]1(O)[C@H](O)[C@@H](CO)O[C@H]1n1ccc(N)nc1=O` [2’CMC, 2’-C-methylcytidine], which HuNoV replication (HuNoV [4]) is on record?
Answer: Its HuNoV replication is “inhibit HuNoV replication”.

Question: And the “cytotoxicity (luciferase-based viability assay)” value (J2 HIE line; any concentration tested (up to 316 μM))?
Answer: The value was “not cytotoxic”.

Question: What about the SI (GII.4 Sydney [P31] HuNoV) of the same compound?
Answer: Its SI is over 31.6.

Question: And the reduction of replication (GII.4 Sydney [P31] HuNoV; J2 HIEs, between 3 – 316 μM, 24 h)?
Answer: The reduction of replication was 0.12 – 2.65 log10.

Question: And the EC50 (GII.4 Sydney [P31] HuNoV; [12])?
Answer: Its EC50 is 10 µM.

Question: And the EC90 (GII.4 Sydney [P31] HuNoV; [12])?
Answer: The EC90 was 54 µM.

Question: What about the inhibition at 316 µM (GII.4 Sydney [P31] HuNoV; [13]) of the same compound?
Answer: Its inhibition at 316 µM is 23.5 to 100%.

Question: Which CC50 at 24 h [5] does the source give for `CC(=O)Oc1ccccc1C(=O)Nc1ncc([N+](=O)[O-])s1` [NTZ, nitazoxanide] here?
Answer: The CC50 at 24 h was 50.9 µM.

Question: What about the EC50 (5 HuNoV strains) of the same compound?
Answer: The EC50 was at least 10 µM.

Question: What about the “highest dose tested that kept the cell monolayers intact” value ([6]; J2 HIE monolayers) of the same compound?
Answer: The value was 10 µM.

Question: And the HIE monolayer integrity ([6]; concentrations below 10 µM)?
Answer: The HIE monolayer integrity was “intact”.

Question: What about the cell viability (J4FUT2 HIE line; 80 μM, in tandem with GII.17 assay) of the same compound?
Answer: The cell viability was “significantly reduced cell viability”.

Question: And the cytotoxicity (J4FUT2 HIE line; 40 and 80 μM, in tandem with GII.3 assay)?
Answer: Its cytotoxicity is “cytotoxic”.

Question: What about the average viability (J4FUT2 HIE line; in tandem with GI.1 assay) of the same compound?
Answer: The average viability was “steady up to 40 μM but significantly reduced at 80 μM”.

Question: And the symptom resolution (HuNoV [7])?
Answer: The symptom resolution was “symptom resolution significantly faster”.

Question: What about the SI (GI.1[P1] HuNoV; [14]) of the same compound?
Answer: Its SI is 2.7.

Question: And the EC90 (GI.1[P1] HuNoV; J4FUT2 HIE line, 24 h)?
Answer: The EC90 was 76 µM.

Question: What about the inhibition in replication (GI.1[P1] HuNoV; [15]) of the same compound?
Answer: The inhibition in replication was 72.3 – 98.2%.

Question: What about the “reduction of genome equivalents” value (GI.1[P1] HuNoV; [15]) of the same compound?
Answer: Its value is 0.6 – 1.8 log10.

Question: And the EC50 (GI.1[P1] HuNoV; [12])?
Answer: Its EC50 is 27.4 µM.

Question: What about the EC90 (GI.1[P1] HuNoV; Norovirus, in Homo sapiens, 24 h, J4FUT2 HIE line) of the same compound?
Answer: The EC90 was 76.3 µM.

Question: What about the “replication of HuNoV isolates” value [1] of the same compound?
Answer: The value was “reduced replication”.

Question: What about the “clinical resolution of symptoms” value (HuNoV [8]) of the same compound?
Answer: Its value is “did not improve clinical resolution of symptoms”.

Question: What about the fecal viral load (HuNoV [8]) of the same compound?
Answer: Its fecal viral load is “no effect”.

Question: What about the “monolayer integrity and propidium iodide staining” value (J2 HIEs; 32 μM) of the same compound?
Answer: The value was “monolayers were intact and had few dead or damaged cells”.

Question: And the “monolayer integrity and propidium iodide staining” value (J2 HIEs; 100 μM and above)?
Answer: Its value is “disassociation of the monolayer”.

Question: What about the “cytotoxicity, CellTiter-Glo 2.0” value (J2 HIEs; highest concentrations (≥100 μM) of range 3 to 316 μM) of the same compound?
Answer: Its value is “high cytotoxicity and detachment of the monolayer”.

Question: What about the “clinical outcome versus other or no treatments” value (HuNoV [9]) of the same compound?
Answer: Its value is “no differences were reported”.

Question: What about the SI (GII.17[P13] HuNoV; [14]) of the same compound?
Answer: Its SI is 1.9.

Question: What about the reduction in replication (GII.17[P13] HuNoV; J4FUT2 HIEs, 80 μM, 24 h) of the same compound?
Answer: Its reduction in replication is 1.5 log10.

Question: What about the EC50 (GII.17[P13] HuNoV; [12]) of the same compound?
Answer: The EC50 was 33.4 µM.

Question: And the EC90 (GII.17[P13] HuNoV; [12])?
Answer: The EC90 was over 80 µM.

Question: What about the CC50 at 24 h [10] of the same compound?
Answer: Its CC50 at 24 h is 63.1 µM.

Question: What about the “inhibition of replication (significance)” value (GII.4 Sydney [P16] HuNoV; 40 μM, duodenal D2004 HIEs) of the same compound?
Answer: Its value is “significantly inhibitory”.

Question: And the “inhibition of replication (significance)” value (GII.4 Sydney [P16] HuNoV; 80 μM, across J2, D2004, J2004, IL2004 HIE lines)?
Answer: Its value is “significantly inhibitory”.

Question: And the SI (GII.4 Sydney [P16] HuNoV; D2004 HIE line)?
Answer: Its SI is 1.2.

Question: What about the SI (GII.4 Sydney [P16] HuNoV; IL2004 HIE line) of the same compound?
Answer: Its SI is 1.4.

Question: What about the SI (GII.4 Sydney [P16] HuNoV; J2 HIE line) of the same compound?
Answer: Its SI is 4.0.

Question: And the SI (GII.4 Sydney [P16] HuNoV; J2004 HIE line)?
Answer: Its SI is 1.2.

Question: What about the EC50 (GII.4 Sydney [P16] HuNoV; J2 HIE line) of the same compound?
Answer: The EC50 was 12.9 µM.

Question: What about the EC50 (GII.4 Sydney [P16] HuNoV; [16]) of the same compound?
Answer: The EC50 was 42.8 µM.

Question: And the EC90 (GII.4 Sydney [P16] HuNoV; [16])?
Answer: Its EC90 is over 80 µM.

Question: And the EC50 (GII.4 Sydney [P16] HuNoV; [17])?
Answer: Its EC50 is 40 µM.

Question: And the EC90 (GII.4 Sydney [P16] HuNoV; [17])?
Answer: Its EC90 is 46 µM.

Question: What about the EC50 (GII.4 Sydney [P16] HuNoV; [18]) of the same compound?
Answer: Its EC50 is 12 µM.

Question: And the EC90 (GII.4 Sydney [P16] HuNoV; [18])?
Answer: The EC90 was over 80 µM.

Question: And the EC50 (GII.4 Sydney [P16] HuNoV; [19])?
Answer: Its EC50 is 53.9 µM.

Question: And the EC90 (GII.4 Sydney [P16] HuNoV; [19])?
Answer: Its EC90 is over 80 µM.

Question: What about the SIs (GII.4 Sydney [P16] HuNoV; span over duodenal, jejunal, and ileal lines derived from the same donor) of the same compound?
Answer: The SIs was 1.2 – 1.4.

Question: What about the SI (GII.3[P21] HuNoV; [14]) of the same compound?
Answer: The SI was 4.5.

Question: What about the average percent inhibition (GII.3[P21] HuNoV; [15]) of the same compound?
Answer: The average percent inhibition was 79.6 – 98.8%.

Question: And the EC50 (GII.3[P21] HuNoV; [12])?
Answer: The EC50 was 14.4 µM.

Question: And the EC90 (GII.3[P21] HuNoV; [12])?
Answer: Its EC90 is over 80 µM.

Question: And the inhibition at 20 µM (GII.3[P21] HuNoV; Norovirus, in Homo sapiens, 24 h, read-out: average percent inhibition)?
Answer: The inhibition at 20 µM was 39.7 to 55.2%.

Question: What about the “replication of the replicon” value [3] of the same compound?
Answer: Its value is “inhibited replication”.

Question: What about the “inhibitory activity on replication” value (GII.4 Sydney [P31] virus) of the same compound?
Answer: The value was “no inhibitory activity”.

Question: And the CC50 at 24 h [11]?
Answer: The CC50 at 24 h was 57 µM.

Question: And the viability (J2 HIE line; 80 μM)?
Answer: The viability was “reduction in viability”.

Question: And the SI (GII.4 Sydney [P31] HuNoV)?
Answer: The SI was 1.9.

Question: And the reduction in replication (GII.4 Sydney [P31] HuNoV; J2 HIEs, 40 μM, 24 h)?
Answer: Its reduction in replication is 0.67 log10.

Question: What about the reduction in replication (GII.4 Sydney [P31] HuNoV; J2 HIEs, 80 μM, 24 h) of the same compound?
Answer: Its reduction in replication is 2.31 log10.

Question: And the EC50 (GII.4 Sydney [P31] HuNoV; [12])?
Answer: The EC50 was 37.1 µM.

Question: What about the EC90 (GII.4 Sydney [P31] HuNoV; [12]) of the same compound?
Answer: The EC90 was 43 µM.

Question: What about the inhibition at 40 µM (GII.4 Sydney [P31] HuNoV; [13]) of the same compound?
Answer: The inhibition at 40 µM was 76.7%.

Question: And the inhibition at 80 µM (GII.4 Sydney [P31] HuNoV; [13])?
Answer: The inhibition at 80 µM was 99.5%.
